Key:
[1] = target: Glutamate NMDA receptor (Rattus norvegicus) (UniProt P35439+Q00959+Q00960+Q00961+Q62645+Q8VHN2+Q9R1M7); experiment: Ratio of IC50 for displacement of [3H]-MK-801 from rat cortical membranes NMDA receptor in presence of 30 uM spermine to IC50 for displacement of [3H]-MK-801 from rat cortical membranes NMDA receptor in absence of 30 spermine
Summary of the method: (§1)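 Membranes from rat frontoparietal cortex and hippocampus, prepared in 50 mM Tris acetate pH 7.0. 5 nM [3H]MK-801 was incubated with membranes (~1 mg wet tissue) for 3 h at 23 °C in 10 mM Tris acetate pH 7.0 with 10 µM glutamate and glycine, in triplicate, with or without 30 µM spermine. Compounds were tested at 3–4 concentrations. Nonspecific binding was set with 100 µM (S)-ketamine. Bound ligand was filtered and scintillation-counted. Spermine sensitivity = IC50 (with spermine)/IC50 (without).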

Glutamate NMDA receptor [2] = experiment: Displacement of [3H]-MK-801 from rat cortical membranes NMDA receptor by beta counting analysis in presence of 30 uM spermine; summary of the method: as §1
Glutamate NMDA receptor [3] = experiment: Displacement of [3H]-MK-801 from rat cortical membranes NMDA receptor by beta counting analysis in absence of spermine; summary of the method: as §1
Glutamate NMDA receptor [4] = experiment: Displacement of [3H]-ifenprodil from rat cortical membranes NMDA receptor by beta counting analysis in absence of spermine

N=C(N)c1ccc(OCc2ccccc2COc2ccc(C(=N)N)cc2)cc1
Ratio IC50 [1]: 4 | IC50 (Glutamate NMDA receptor [2]): 5.54 µM | IC50 (Glutamate NMDA receptor [3]): 1.46 µM | IC50 (Glutamate NMDA receptor [4]): 1.42 µM

N=C(N)c1ccc(OC(=O)c2ccc(C(=O)Oc3ccc(C(=N)N)cc3)cc2)cc1 [BIS(4-CARBAMIMIDOYLPHENYL)TEREPHTHALATE]
Ratio IC50 [1]: 3.98 | IC50 (Glutamate NMDA receptor [2]): 46.6 µM | IC50 (Glutamate NMDA receptor [3]): 10.8 µM | IC50 (Glutamate NMDA receptor [4]): 27 µM

N=C(N)c1ccc(-c2ccc(-c3ccc(C(=N)N)s3)s2)s1
Ratio IC50 [1]: 1.5 | IC50 (Glutamate NMDA receptor [2]): 6.76 µM | IC50 (Glutamate NMDA receptor [3]): 5.34 µM

CC(C)/N=C(/N)c1ccc(N2CCN(c3ccc(/C(N)=N\C(C)C)cc3)CC2)cc1
Ratio IC50 [1]: 32.9 | IC50 (Glutamate NMDA receptor [2]): 544 µM | IC50 (Glutamate NMDA receptor [3]): 21.4 µM

N=C(N)c1ccc(NCCCCNc2ccc(C(=N)N)cc2)cc1
Ratio IC50 [1]: 17.2 | IC50 (Glutamate NMDA receptor [2]): 84.2 µM | IC50 (Glutamate NMDA receptor [3]): 4.55 µM

c1cc(N2CCCN(c3ccc(C4=NCCN4)cc3)CC2)ccc1C1=NCCN1
Ratio IC50 [1]: 30.1 | IC50 (Glutamate NMDA receptor [2]): 92.2 µM | IC50 (Glutamate NMDA receptor [3]): 3.03 µM

N=C(N)c1ccc(NC(=O)CCCCCC(=O)Nc2ccc(C(=N)N)cc2)cc1
IC50 (Glutamate NMDA receptor [2]): > 1000 µM | IC50 (Glutamate NMDA receptor [3]): > 1000 µM

N=C(N)c1ccc(C(=O)NCCCCCNC(=O)c2ccc(C(=N)N)cc2)cc1
IC50 (Glutamate NMDA receptor [2]): > 1000 µM | IC50 (Glutamate NMDA receptor [3]): 688 µM

CCN(CCN(CC)c1ccc(C(=N)N)cc1)c1ccc(C(=N)N)cc1
Ratio IC50 [1]: 11.8 | IC50 (Glutamate NMDA receptor [2]): 13.8 µM | IC50 (Glutamate NMDA receptor [3]): 1.14 µM | IC50 (Glutamate NMDA receptor [4]): 9.16 µM

N=C(N)c1ccc(OCc2cccc(COc3ccc(C(=N)N)cc3)c2)cc1
Ratio IC50 [1]: 9.04 | IC50 (Glutamate NMDA receptor [2]): 6.7 µM | IC50 (Glutamate NMDA receptor [3]): 0.79 µM | IC50 (Glutamate NMDA receptor [4]): 3.97 µM

N=C(N)c1ccc(-c2ccc(-c3ccc(C(=N)N)cc3)o2)cc1 [FURAMIDINE]
Ratio IC50 [1]: 2.37 | IC50 (Glutamate NMDA receptor [2]): 7.48 µM | IC50 (Glutamate NMDA receptor [3]): 4.23 µM

N=C(NC1CCCC1)c1ccc(N2CCN(c3ccc(C(=N)NC4CCCC4)cc3)CC2)cc1
Ratio IC50 [1]: 19.3 | IC50 (Glutamate NMDA receptor [2]): 159 µM | IC50 (Glutamate NMDA receptor [3]): 9.25 µM

CCCCNC(=N)c1ccc(N2CCCN(c3ccc(C(=N)NCCCC)cc3)CC2)cc1
Ratio IC50 [1]: 11.2 | IC50 (Glutamate NMDA receptor [2]): 103 µM | IC50 (Glutamate NMDA receptor [3]): 9.94 µM

CC(C)NC(=N)c1ccc(NC(=O)c2cccc(C(=O)Nc3ccc(C(=N)NC(C)C)cc3)n2)cc1
Ratio IC50 [1]: 10.8 | IC50 (Glutamate NMDA receptor [2]): 74.9 µM | IC50 (Glutamate NMDA receptor [3]): 6.94 µM | IC50 (Glutamate NMDA receptor [4]): 49.4 µM

CC(C)NC(=N)c1ccc(NC(=O)c2ccc(C(=O)Nc3ccc(C(=N)NC(C)C)cc3)o2)cc1
Ratio IC50 [1]: 16.9 | IC50 (Glutamate NMDA receptor [2]): 174 µM | IC50 (Glutamate NMDA receptor [3]): 10.6 µM

N=C(N)c1ccc(COc2ccccc2OCc2ccc(C(=N)N)cc2)cc1
Ratio IC50 [1]: 10.1 | IC50 (Glutamate NMDA receptor [2]): 18.4 µM | IC50 (Glutamate NMDA receptor [3]): 2.19 µM | IC50 (Glutamate NMDA receptor [4]): 7.29 µM

N=C(NCCCO)c1ccc(N2CCCN(c3ccc(/C(N)=N/CCCO)cc3)CC2)cc1
Ratio IC50 [1]: 9.72 | IC50 (Glutamate NMDA receptor [2]): 427 µM | IC50 (Glutamate NMDA receptor [3]): 41.2 µM

N=C(N)c1ccc(C(=O)NCCCCCCNC(=O)c2ccc(C(=N)N)cc2)cc1
Ratio IC50 [1]: 4.59 | IC50 (Glutamate NMDA receptor [2]): 1210 µM | IC50 (Glutamate NMDA receptor [3]): 266 µM

N=C(N)c1ccc(C(=O)NCCCNC(=O)c2ccc(C(=N)N)cc2)cc1
IC50 (Glutamate NMDA receptor [2]): > 1000 µM | IC50 (Glutamate NMDA receptor [3]): > 1000 µM

N=C(NCCO)c1ccc(N2CCCN(c3ccc(/C(N)=N/CCO)cc3)CC2)cc1
Ratio IC50 [1]: 35.7 | IC50 (Glutamate NMDA receptor [2]): 324 µM | IC50 (Glutamate NMDA receptor [3]): 9.44 µM

CCCNC(=N)c1ccc(N2CCN(c3ccc(C(=N)NCCC)cc3)CC2)cc1
Ratio IC50 [1]: 21.8 | IC50 (Glutamate NMDA receptor [2]): 371 µM | IC50 (Glutamate NMDA receptor [3]): 15.9 µM

N=C(N)c1ccc(NC(=O)CCCCCCCCC(=O)Nc2ccc(C(=N)N)cc2)cc1
Ratio IC50 [1]: 4.07 | IC50 (Glutamate NMDA receptor [2]): 62.6 µM | IC50 (Glutamate NMDA receptor [3]): 15.7 µM

N=C(N)c1ccc(NC(=O)CCCCCCC(=O)Nc2ccc(C(=N)N)cc2)cc1
Ratio IC50 [1]: 7.25 | IC50 (Glutamate NMDA receptor [2]): 170 µM | IC50 (Glutamate NMDA receptor [3]): 22.9 µM

Cc1ccc(S(=O)(=O)N(CCOc2ccc(C(=N)N)cc2)CCOc2ccc(C(=N)N)cc2)cc1
Ratio IC50 [1]: 6.28 | IC50 (Glutamate NMDA receptor [2]): 1.32 µM | IC50 (Glutamate NMDA receptor [3]): 0.24 µM | IC50 (Glutamate NMDA receptor [4]): 0.41 µM

N=C(N)c1ccc(-c2ccc(-c3ccc(-c4ccc(C(=N)N)cc4)nc3)cn2)cc1
Ratio IC50 [1]: 1.24 | IC50 (Glutamate NMDA receptor [2]): 30 µM | IC50 (Glutamate NMDA receptor [3]): 26.8 µM

CC/N=C(\N)c1ccc(-c2ccc(-c3ccc(/C(N)=N/CC)cc3)o2)cc1
Ratio IC50 [1]: 2.56 | IC50 (Glutamate NMDA receptor [2]): 30.7 µM | IC50 (Glutamate NMDA receptor [3]): 12.2 µM

N=C(N)c1ccc(NCCCCCCCCNc2ccc(C(=N)N)cc2)cc1
Ratio IC50 [1]: 4.37 | IC50 (Glutamate NMDA receptor [2]): 31.1 µM | IC50 (Glutamate NMDA receptor [3]): 7.26 µM

N=C(NC1CCCC1)c1ccc(N2CCCN(c3ccc(C(=N)NC4CCCC4)cc3)CC2)cc1
Ratio IC50 [1]: 10.6 | IC50 (Glutamate NMDA receptor [2]): 85.7 µM | IC50 (Glutamate NMDA receptor [3]): 8.13 µM

N=C(N)NCCCCNC(=N)N
Ratio IC50 [1]: 33.6

N=C(N)c1ccc(N2CCCN(c3ccc(C(=N)N)cc3)CC2)cc1
Ratio IC50 [1]: 20.4 | IC50 (Glutamate NMDA receptor [2]): 5.47 µM | IC50 (Glutamate NMDA receptor [3]): 0.25 µM | IC50 (Glutamate NMDA receptor [4]): 19.1 µM

N=C(NC1CC1)c1ccc(N2CCN(c3ccc(C(=N)NC4CC4)cc3)CC2)cc1
Ratio IC50 [1]: 21.8 | IC50 (Glutamate NMDA receptor [2]): 466 µM | IC50 (Glutamate NMDA receptor [3]): 19.4 µM
